Measured values published in ChEMBL document CHEMBL4819122, “Novel 4-(piperazin-1-yl)quinolin-2(1H)-one bearing thiazoles with antiproliferative activity through VEGFR-2-TK inhibition” (Bioorg Med Chem, 2021).
Activity calls are given as the source filed them. The rule behind the calls is not given here.

How the values were obtained:
[1] = tested on: EKVX; assay: Cytotoxicity against human EKVX assessed as growth inhibition at 10 uM by NCI protocol relative to control; format: functional; settings: read-out: GI
In short: (§1)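 Run by NCI as a single-dose screen at 10 μM across the sixty-cell-line panel, which covers nine human tumour tissue types. The read-out is percent growth inhibition of treated cells relative to untreated cells.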

[2] = tested on: MDA-MB-435; assay: Cytotoxicity against human MDA-MB-435 assessed as growth inhibition at 10 uM by NCI protocol relative to control; format: functional, cell-based; in short: as §1
[3] = tested on: A498; assay: Cytotoxicity against human A498 assessed as growth inhibition at 10 uM by NCI protocol relative to control; format: functional; settings: read-out: GI; in short: as §1
[4] = tested on: Hs-578T; assay: Cytotoxicity against human HS 578T assessed as growth inhibition at 10 uM by NCI protocol relative to control; format: functional; settings: read-out: GI; in short: as §1
[5] = tested on: T47D; assay: Cytotoxicity against human T-47D assessed as growth inhibition at 10 uM by NCI protocol relative to control; format: functional; settings: read-out: GI
In short: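 Run by the NCI under its standard protocol: one dose of 10 μM against a sixty-line panel from nine human tumour tissues. Result given as percent growth inhibition of treated cells relative to untreated cells.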

[6] = tested on: T47D; assay: Cytotoxicity against human T47D cells assessed as reduction in cell viability after 3 hrs by MTT assay
[7] = tested on: MCF10; assay: Cytotoxicity against human MCF10 cells assessed as reduction in cell viability after 3 hrs by MTT assay; settings: MCF10, 3 h

Row | SMILES | inhibition of growth at 10 µM [1] | growth inhibition (GI) [2] | inhibition of growth at 10 µM [3] | inhibition of growth at 10 µM [4] | inhibition of growth at 10 µM [5] | IC50 [6] | IC50 [7]
1 | O=c1cc(N2CCNCC2)c2cc(F)ccc2[nH]1 | 56.2% | inactive | 26% | 19.6% | 10.5% | 37.7 µM | 
2 | CC[C@@]1(O)C(=O)OCc2c1cc1n(c2=O)Cc2cc3ccccc3nc2-1 [CAMPTOTHECIN] |  |  |  |  |  |  | 24.8 µM
